High-throughput results as filed in PubChem BioAssay.
HTRA1 inhibitor: HTRA1 (human) protease inhibition; Q92743; AID 504803; actives 0.5% (n = 340,000); inhibition, % at 5.96 µM; recombinant HTRA1, FP-rhodamine activity-based probe, fluorescence polarization; in the data active = inhibition above about 36%;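 also: 0% = enzyme with DMSO and 100% = wells lacking enzyme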
rCAG RNA binder: r(CAG) repeat RNA binding | TO-PRO-1 dye displacement fluorescence | inhibition, % at 3 µM | actives 1.3% (n = 370,000);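 active = inhibition above the plate cutoff, the mean of all test compounds on that plate plus 3 SD, cut at about 35% in these data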;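 also: 0% = DMSO alone and 100% = 100 µM mitoxantrone as full dye displacement; higher means more dye released from RNA so lower well fluorescence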
SIAE primary: blocks human sialic acid acetylesterase. SIAE FP-Rh probe binding, fluorescence polarization. actives 0.69% (n = 370,000). AID 1053197. inhibition, % at 9.66 µM;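 active = inhibition above a cutoff: mean of compounds within the control limits plus 3 SD of those, cut at about 17% in these data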;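 also: 0% = plate median of compound wells and 100% = probe without SIAE protein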
TCR CD3 inh: blocks the human TCR-CD3 interaction; TAMRA-labeled TCR probe fluorescence, biochemical; inhibition, % at 9.4 µM; actives 0.37% (n = 360,000); AID 651800; in the data active = inhibition above about 19%;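 also: recombinant mutant TCR 2C K166C tagged with TAMRA read by polarization; 0% = receptor in buffer alone and 100% = receptor with positive control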
mABHD4 FP: inhibitors of mouse ABHD4; purified mABHD4, FP-Rh probe fluorescence polarization; Q8VD66; inhibition, % at 8.92 µM; actives 0.54% (n = 370,000);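 active = inhibition exceeding the mean over every tested compound plus 3 SD, cut at about 30% in these data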;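 also: 0% = plate median of compound wells and 100% = S159A mutant with DMSO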
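assay system = mABHD4 protein | compound dosing = single nominal dose of 8.92 µM, 0.89% DMSO final | read-out basis = percent inhibition of probe binding, normalized to plate controls | schedule = Enzyme–compound pre-incubation 45 min, then probe 60 min, both 25 °C | detection = fluorescence polarization, excitation 525 nm, emission 598 nm, BODIPY TMR filters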
PRMT1 FP inh: blocks human protein arginine methyltransferase 1. recombinant PRMT1, activity-based probe fluorescence polarization. inhibition, % at 2.79 µM. actives 1.3% (n = 370,000). AID 652257;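 active = inhibition above about 21% made by adding two undisclosed values, limit read from the data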
Target sequence (Q99873 whole entry, looked up): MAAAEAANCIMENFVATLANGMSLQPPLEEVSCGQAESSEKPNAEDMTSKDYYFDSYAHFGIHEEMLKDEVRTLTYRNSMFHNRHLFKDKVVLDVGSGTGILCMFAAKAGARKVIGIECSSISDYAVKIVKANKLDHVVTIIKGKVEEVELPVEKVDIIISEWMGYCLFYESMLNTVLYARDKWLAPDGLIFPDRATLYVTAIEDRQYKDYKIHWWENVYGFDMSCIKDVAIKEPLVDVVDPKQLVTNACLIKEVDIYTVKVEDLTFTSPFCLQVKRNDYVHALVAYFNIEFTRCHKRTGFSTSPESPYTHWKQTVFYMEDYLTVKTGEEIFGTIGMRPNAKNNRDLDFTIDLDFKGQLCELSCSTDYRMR
SIAE confirm: human SIAE inhibition, confirmation; shares compounds with SIAE primary; SIAE FP-Rh activity-based probe, fluorescence polarization; inhibition, % at 9.66 µM; actives 13% (n = 2,300);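 active = mean inhibition of the replicates above the hit cutoff set in the primary screen, cut at about 17% in these data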;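 also: 0% = SIAE with DMSO and probe and 100% = probe without SIAE; inhibitors lower polarization as more probe stays unbound to SIAE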
* marks the source's active call; other numbers are inactive results. Only some compounds are listed: those with a hit (about 3.5% of all), similar ones and a draw of the others.

Results for N#CC1c2ccccc2-n2nncc2CN1C(=O)CCc1ccccc1 (stereo unspecified) ?
HTRA1 inhibitor: -2; rCAG RNA binder: 2; SIAE primary: -3; TCR CD3 inh: 2; mABHD4 FP: 3; PRMT1 FP inh: -1

How did C[C@]12CCC(=O)C=C1CC[C@@H]1[C@@H]2CC[C@@]2(C)[C@H]1CC[C@]2(C)O do in these assays?
HTRA1 inhibitor: -3; rCAG RNA binder: -2; SIAE primary: -2; TCR CD3 inh: -6; mABHD4 FP: -4; PRMT1 FP inh: 3

What do the screens show for `COc1ccc(-n2nc(C(=O)NCC(=O)N3CCC4(CC3)OCCO4)c3ccccc3c2=O)c(OC)c1`?
HTRA1 inhibitor: 4; rCAG RNA binder: -4; SIAE primary: -11; TCR CD3 inh: 5; mABHD4 FP: 1; PRMT1 FP inh: 0

How did O=c1c2ccccc2nc(/C=C/c2ccccc2)n1-c1ccc(O)cc1 do in these assays?
HTRA1 inhibitor: -36; rCAG RNA binder: 7; SIAE primary: -14; TCR CD3 inh: -3; mABHD4 FP: -12; PRMT1 FP inh: -1

Results for CN(C)C(CNC(=O)Cc1c(Cl)cccc1Cl)c1ccccc1 (stereo unspecified) ?
HTRA1 inhibitor: -4; rCAG RNA binder: -4; SIAE primary: 17*; TCR CD3 inh: -4; mABHD4 FP: 8; PRMT1 FP inh: -3; SIAE confirm: 4

What do the screens show for `O=c1[nH]c(O)c(N=Nc2ccc3c(c2)OCCO3)c(=O)[nH]1`?
HTRA1 inhibitor: 4; rCAG RNA binder: -1; SIAE primary: 17*; TCR CD3 inh: 4; mABHD4 FP: -2; PRMT1 FP inh: -2; SIAE confirm: 1

How did Cc1cc(N2CCNC[C@H]2C)ccc1N1CCN[C@H](C)C1 do in these assays?
rCAG RNA binder: 5; SIAE primary: -1; TCR CD3 inh: 2; mABHD4 FP: -6; PRMT1 FP inh: -2

Results for CNC(=O)O/N=C/c1nn(C(=O)C(C)(C)C)cc1Br ?
HTRA1 inhibitor: 22; rCAG RNA binder: -3; SIAE primary: 17*; TCR CD3 inh: -4; mABHD4 FP: 0; PRMT1 FP inh: -2; SIAE confirm: 2

Results for CCS(=O)(=O)CCSP(=O)(OC)OC ?
HTRA1 inhibitor: 2; rCAG RNA binder: 2; SIAE primary: 34*; TCR CD3 inh: -5; mABHD4 FP: -6; PRMT1 FP inh: 8; SIAE confirm: 49*

What do the screens show for `CC1=NN(c2ccccc2)C(=O)C1/C=C1/C(=O)NC(=O)N(c2cc(C)cc(C)c2)C1=O` (stereo unspecified)?
HTRA1 inhibitor: 0; rCAG RNA binder: 13; SIAE primary: 75*; TCR CD3 inh: 5; mABHD4 FP: -6; PRMT1 FP inh: 1; SIAE confirm: -1

Results for O=C(NCCN1CCC2(CC1)C(=O)NCN2c1ccccc1)c1cccnc1Cl ?
rCAG RNA binder: 1; SIAE primary: 4; TCR CD3 inh: -7; mABHD4 FP: 3; PRMT1 FP inh: 1

How did C/C(=N\N1CCCCCC1)c1c(O)n(-c2ccccc2)c(=O)[nH]c1=O do in these assays?
HTRA1 inhibitor: -1; rCAG RNA binder: 1; SIAE primary: 50*; TCR CD3 inh: -5; mABHD4 FP: -17; PRMT1 FP inh: 1; SIAE confirm: 5

Results for Cc1cc(O)c2c(c1)C(=O)[C@@]13C(=C2O)C(=O)[C@H]2C(O)[C@@H]1[C@H]1C(O)[C@@H]3C(=O)C3=C(O)c4c(O)cc(C)cc4C(=O)[C@@]312 (stereo partly specified) ?
rCAG RNA binder: 1; SIAE primary: 0; mABHD4 FP: 13; PRMT1 FP inh: -5

What do the screens show for `N#CC1=C(N)Oc2c(c(=O)oc3ccccc23)C1c1ccc([N+](=O)[O-])o1` (stereo unspecified)?
HTRA1 inhibitor: 4; rCAG RNA binder: 20; SIAE primary: 22*; TCR CD3 inh: 2; mABHD4 FP: 10; PRMT1 FP inh: 11; SIAE confirm: -3
